Data set [1] deals with T1, ABCG2 (Homo sapiens, UniProt Q9UNQ0).
T1 sequence (Q9UNQ0 whole entry): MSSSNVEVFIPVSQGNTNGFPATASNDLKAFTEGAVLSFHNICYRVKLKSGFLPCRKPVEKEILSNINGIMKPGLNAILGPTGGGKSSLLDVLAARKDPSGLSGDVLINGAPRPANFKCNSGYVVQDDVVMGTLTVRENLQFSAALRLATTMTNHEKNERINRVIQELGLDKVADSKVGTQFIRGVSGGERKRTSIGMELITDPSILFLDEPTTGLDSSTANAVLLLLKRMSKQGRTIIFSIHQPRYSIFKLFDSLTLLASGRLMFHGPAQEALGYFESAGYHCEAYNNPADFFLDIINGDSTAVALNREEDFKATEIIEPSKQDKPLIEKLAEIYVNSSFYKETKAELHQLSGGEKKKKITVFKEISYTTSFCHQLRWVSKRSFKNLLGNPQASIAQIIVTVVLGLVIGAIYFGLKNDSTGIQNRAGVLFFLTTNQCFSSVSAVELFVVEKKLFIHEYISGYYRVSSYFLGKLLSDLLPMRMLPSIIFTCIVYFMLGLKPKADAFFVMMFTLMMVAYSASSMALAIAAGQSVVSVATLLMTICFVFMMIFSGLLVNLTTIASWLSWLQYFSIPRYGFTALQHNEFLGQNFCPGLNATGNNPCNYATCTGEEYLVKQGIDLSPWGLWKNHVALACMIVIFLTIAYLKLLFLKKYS
The experiment in a line: Inhibition of ABCG2 in human MCF7/Topo cells at 70 to 100 uM after 2 hrs by Hoechst 33342 microplate assay relative to 10 uM fumitremorgin. The format is cell-based. Conditions: probe Hoechst 33342, read-out: Imax.

The nature of data set [2]: Half life in NMRI nu/nu mouse plasma at 3 mM by RP-HPLC analysis. It is filed as ADME, cell-free.
For data set [3], the target named is T2, ATP-dependent translocase ABCB1 (Homo sapiens, UniProt P08183). The experiment in a line: Inhibition of ABCB1 in human KBV1 cells up to 100 uM after 10 mins by Calcein-AM microplate assay. It is filed as cell-based. Conditions: kbv1, 10 min. In short, it runs like this: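 Microplate calcein-AM efflux assay in ABCB1-overexpressing Kb-V1 cells. Values are means ± SEM from two to three independent experiments, each run in triplicate.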

Data set [4] addresses T3, Broad substrate specificity ATP-binding cassette transporter ABCG2 (Homo sapiens, UniProt Q9UNQ0).
T3 sequence (Q9UNQ0 whole entry): T1 sequence (Q9UNQ0 whole entry)
The experiment in a line: Inhibition of ABCG2 in human MCF7/Topo cells after 2 hrs by Hoechst 33342 microplate assay. It is filed as cell-based. Conditions: for inhibition (INH): human, mcf7/topo, 2 h.

The target of the next data set is ABCB1 (Homo sapiens, UniProt P08183). Briefly: Inhibition of ABCB1 in human KBV1 cells after 10 mins by Calcein-AM microplate assay relative to 1 uM tariquidar. The format is cell-based. Conditions: probe calcein-AM. In short, it runs like this: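 Microplate calcein-AM assay in ABCB1-overexpressing Kb-V1 cells. Maximal inhibition is expressed as a percentage of the maximal response to tariquidar at 1 μM. Means ± SEM come from two to three independent experiments, each run in triplicate.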

The target in data set [5] is T2, ATP-dependent translocase ABCB1. The experiment in a line: Inhibition of ABCB1 in human KBV1 cells after 10 mins by Calcein-AM microplate assay. It is filed as cell-based.
Another data set has as its system Plasma. The experiment in a line: Stability in NMRI nu/nu mouse plasma at 3 mM measured within 30 mins by RP-HPLC analysis. The format is ADME, cell-free. Particulars: 0.5 h, 3000 µM.
Data set [6] concerns the target T1, ABCG2. The experiment in a line: Ratio of compound IC50 to elacridar IC50 for ABCG2 in human MCF7/Topo cells after 2 hrs by Hoechst 33342 microplate assay. Particulars: probe Hoechst 33342, read-out: Ratio IC50. It is filed as cell-based.

pIC50: −log10 of the molar value.

Sequence of ABCB1 (P08183 whole entry): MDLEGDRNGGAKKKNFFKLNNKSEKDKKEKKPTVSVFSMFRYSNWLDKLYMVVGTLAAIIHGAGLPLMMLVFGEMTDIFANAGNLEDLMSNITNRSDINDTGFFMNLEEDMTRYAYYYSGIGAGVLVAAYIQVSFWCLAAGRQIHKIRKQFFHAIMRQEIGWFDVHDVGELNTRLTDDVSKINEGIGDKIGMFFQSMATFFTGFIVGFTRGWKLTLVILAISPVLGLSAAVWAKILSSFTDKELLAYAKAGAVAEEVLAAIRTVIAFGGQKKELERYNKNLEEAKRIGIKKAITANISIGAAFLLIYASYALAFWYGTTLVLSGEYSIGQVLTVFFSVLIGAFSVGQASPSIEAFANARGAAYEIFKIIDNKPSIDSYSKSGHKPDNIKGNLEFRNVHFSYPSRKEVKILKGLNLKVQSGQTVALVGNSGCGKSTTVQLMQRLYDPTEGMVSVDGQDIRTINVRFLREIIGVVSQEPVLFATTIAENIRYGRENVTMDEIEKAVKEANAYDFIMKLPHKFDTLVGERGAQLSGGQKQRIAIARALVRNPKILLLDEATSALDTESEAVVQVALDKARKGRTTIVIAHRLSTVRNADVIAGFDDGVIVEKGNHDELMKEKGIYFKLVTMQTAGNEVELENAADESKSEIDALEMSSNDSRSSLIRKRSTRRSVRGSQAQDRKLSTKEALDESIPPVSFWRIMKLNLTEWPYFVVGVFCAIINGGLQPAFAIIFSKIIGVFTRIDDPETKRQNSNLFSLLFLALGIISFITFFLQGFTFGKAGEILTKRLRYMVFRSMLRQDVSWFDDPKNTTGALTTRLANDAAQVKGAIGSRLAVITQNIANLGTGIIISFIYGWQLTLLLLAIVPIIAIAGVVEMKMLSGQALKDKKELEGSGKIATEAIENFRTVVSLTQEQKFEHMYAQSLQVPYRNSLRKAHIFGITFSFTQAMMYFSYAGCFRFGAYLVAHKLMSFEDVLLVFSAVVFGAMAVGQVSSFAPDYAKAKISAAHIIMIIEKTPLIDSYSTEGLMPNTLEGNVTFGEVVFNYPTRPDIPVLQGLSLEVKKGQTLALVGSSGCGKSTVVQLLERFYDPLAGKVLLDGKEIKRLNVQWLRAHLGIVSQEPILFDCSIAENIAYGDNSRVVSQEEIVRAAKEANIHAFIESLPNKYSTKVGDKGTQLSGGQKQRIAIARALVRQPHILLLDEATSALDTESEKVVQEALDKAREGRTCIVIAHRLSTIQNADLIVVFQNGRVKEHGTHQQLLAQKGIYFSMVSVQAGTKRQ
T2 sequence (P08183 whole entry): as above

With `COC(=O)c1ccc(-c2ccc(CN3CCc4cc(OC)c(OC)cc4C3)cc2)cc1NC(=O)c1ccc2ccccc2n1`, at ABCG2 [1], the Emax at 2 h was 87%. The half-life at 3000 µM in data set [2] is 24 h. Besides, the “inhibition (INH)” value in data set [3] is listed as “Not Active”. This molecule had a pIC50 in data set [4] of 6.03.

Regarding `COCCOCCOCCOc1cc2c(cc1OCCOCCOCCOC)CN(CCc1ccc(-c3ccc(C(=O)OC)c(NC(=O)c4ccc5ccccc5n4)c3)cc1)CC2`, the Emax at 2 h at ABCG2 [1] amounted to 112%. In data set [2], this molecule gave a half-life at 3000 µM of 24 h. At ABCB1, the inhibition at 10 min is 50%. The negative logarithm of the IC50 (pIC50) in data set [5] was 5.22. In data set [4], the pIC50 was 6.26 and the “inhibition (INH)” value is reported as “Dose-dependent effect”.

On to `COc1cc2c(cc1OC)CN(CCc1ccc(NC(=O)c3cccc4c(=O)c5cccc(OC)c5[nH]c34)cc1)CC2`, for which the Emax at 2 h at ABCG2 [1] stood at 63%.

With `COc1ccc2c3c([nH]c2c1)[C@H](CC(C)C)N1C(=O)[C@H](CCC(=O)OC(C)(C)C)NC(=O)[C@@H]1C3`, the “inhibition (INH)” value in data set [3] was “Not Active”.

Turning to `COCCOCCOCCOc1cc2c(cc1OC)CCN(Cc1ccc(-c3ccc(C(=O)OC)c(NC(=O)c4ccc5ccccc5n4)c3)cc1)C2`, the Emax at 2 h at ABCG2 [1] was determined as 109%. Moreover, the half-life at 3000 µM in data set [2] is 24 h. Also, the inhibition at 10 min on ABCB1 was 20%. Moreover, the pIC50 in data set [5] was 5.91. In data set [4], the pIC50 is 6.23 and the “inhibition (INH)” value is on record as “Dose-dependent effect”.

With `COCCOCCOCCOc1cc2c(cc1OCCOCCOCCOC)CN(Cc1ccc(-c3ccc(C(=O)OC)c(NC(=O)c4ccc5ccccc5n4)c3)cc1)CC2`, the Emax at 2 h on ABCG2 [1] came out at 103%. In data set [2], the half-life at 3000 µM is 24 h. The “inhibition (INH)” value in data set [3] is “Not Active”. Moreover, the negative-log IC50 (pIC50) in data set [4] is 6.08.

Turning to `COC(=O)c1ccc(C(=O)Nc2ccc(CCN3CCc4cc(OC)c(OC)cc4C3)cc2)cc1NC(=O)c1ccc2ccccc2n1`, the Emax at 2 h at ABCG2 [1] was 63%. In addition, the half-life at 3000 µM in data set [2] is 0.167 h. Moreover, in the data set on Plasma, the Stability entry was “Unstable”. In addition, in data set [4], the pIC50 is 7.19 and the “inhibition (INH)” value is “Dose-dependent effect”.

For the molecule `COC(=O)c1ccc(-c2ccc(CCN3CCc4cc(OC)c(OC)cc4C3)cc2)cc1NC(=O)c1ccc2ccccc2n1`, at ABCG2 [1], the Emax at 2 h is 126%. The same molecule gave a half-life at 3000 µM in data set [2] of 24 h. The “inhibition (INH)” value in data set [3] was “Not Active”. In addition, the pIC50 in data set [4] is 5.49.

For the molecule `COCCOCCOCCOc1cc2c(cc1OC)CCN(CCc1ccc(-c3ccc(C(=O)OC)c(NC(=O)c4ccc5ccccc5n4)c3)cc1)C2`, the Emax at 2 h on ABCG2 [1] was 98%. This molecule also showed a half-life at 3000 µM in data set [2] of 24 h. The inhibition at 10 min on ABCB1 was 50%. For the same molecule, the pIC50 in data set [5] is 5.27; in data set [4], 6.12.

`COC(=O)c1ccc(-c2ccc(CCN3CCc4ccccc4C3)cc2)cc1NC(=O)c1ccc2ccccc2n1`: the Emax at 2 h at ABCG2 [1] was 90%. This molecule gave a half-life at 3000 µM in data set [2] of 24 h. For the same molecule, the “inhibition (INH)” value in data set [3] is on record as “Not Active”. Further, the negative-log IC50 (pIC50) in data set [4] is 5.96.

Turning to `COC(=O)c1ccc(-c2ccc(CN3CCc4ccccc4C3)cc2)cc1NC(=O)c1ccc2ncccc2c1`, the Emax at 2 h at ABCG2 [1] is 94%. The half-life at 3000 µM in data set [2] was 24 h. Also, the figures for the pIC50 in data set [5] and in data set [4] were 5.35 and 6.19, respectively.

Regarding `COCCOCCOCCOc1cc2c(cc1OC)CN(Cc1ccc(-c3ccc(C(=O)OC)c(NC(=O)c4ccc5ccccc5n4)c3)cc1)CC2`, the Emax at 2 h on ABCG2 [1] turned out to be 114%. The molecule also showed a half-life at 3000 µM in data set [2] of 24 h. Also, the “inhibition (INH)” value in data set [3] was “Not Active”. Besides, the negative-log IC50 (pIC50) in data set [4] is 5.99.

With `COCCOCCOCCOc1cc2c(cc1OC)CCN(CCc1ccc(NC(=O)c3ccc(C(=O)OC)c(NC(=O)c4ccc5ccccc5n4)c3)cc1)C2`, in data set [2], the half-life at 3000 µM came to 0.167 h. In addition, the Stability entry in the data set on Plasma is given as “Unstable”.

`COc1ccc2c3c([nH]c2c1)[C@H](C=C(C)C)N1C(=O)[C@@H]2CCCN2C(=O)[C@@H]1C3` [FUMITREMORGIN]: on ABCG2 [1], the Emax at 2 h is 100%. Also, the pIC50 in data set [4] was 6.14.

For `COc1cc2c(cc1OC)CN(CCc1ccc(NC(=O)c3cc(OC)c(OC)cc3NC(=O)c3cnc4ccccc4c3)cc1)CC2`, the Emax at 2 h on ABCG2 [1] was 69%. In addition, the selectivity ratio at 2 h on ABCG2 [6] came to 4. In addition, in data set [4], the “inhibition (INH)” value is “Dose-dependent effect”.

Turning to `COC(=O)c1ccc(-c2ccc(CN3CCc4cc(OC)c(OC)cc4C3)cc2)cc1NC(=O)c1ccc2ncccc2c1`, at ABCG2 [1], the Emax at 2 h was 92%. In addition, the half-life at 3000 µM in data set [2] was 24 h. Also, the results for the pIC50 in data set [5] and in data set [4] were 4.96 and 5.81, respectively.

Consider `COC(=O)c1ccc(-c2ccc(CN3CCc4ccccc4C3)cc2)cc1NC(=O)c1ccc2ccccc2n1`, for which the Emax at 2 h on ABCG2 [1] turned out to be 85%. Besides, in data set [2], the half-life at 3000 µM was 24 h. In data set [3], the “inhibition (INH)” value was “Not Active”. The same molecule had a pIC50 in data set [4] of 5.84.

Turning to `COCCOCCOCCOc1cc2c(cc1OC)CN(Cc1ccc(-c3ccc(C(=O)OC)c(NC(=O)c4ccc5ncccc5c4)c3)cc1)CC2`, on ABCG2 [1], the Emax at 2 h was found to be 67%. In data set [2], this molecule gave a half-life at 3000 µM of 24 h. For the same molecule, the negative-log IC50 (pIC50) in data set [5] is 4.74; in data set [4] it was 6.63.

For orientation: half-life means the time needed for the level to fall by half in the phase considered. A high value points to slow loss. One may read the pIC50 as the IC50 on a negative log10 scale, so that one unit is a factor of ten. Broadly, the inhibition is the drop in the measured response relative to a control, in per cent.

These data come from ChEMBL document CHEMBL2331405, “Benzanilide-Biphenyl Replacement: A Bioisosteric Approach to Quinoline Carboxamide-Type ABCG2 Modulators” (ACS Med Chem Lett, 2013).
